ChEMBL document CHEMBL2150846, “Optimization of an ether series of mGlu5 positive allosteric modulators: molecular determinants of MPEP-site interaction crossover” (Bioorg Med Chem Lett, 2012)
Active and inactive are the calls of the source. The rule behind the calls is not given here.

Assays:
[1] = molecular target: T1, Metabotropic glutamate receptor 5 (Rattus norvegicus, UniProt P31424); experiment: Positive allosteric modulation of rat mGluR5 expressed in human HEK293 cells assessed as calcium mobilization; type: functional, cell-based
T1 sequence (P31424 whole entry): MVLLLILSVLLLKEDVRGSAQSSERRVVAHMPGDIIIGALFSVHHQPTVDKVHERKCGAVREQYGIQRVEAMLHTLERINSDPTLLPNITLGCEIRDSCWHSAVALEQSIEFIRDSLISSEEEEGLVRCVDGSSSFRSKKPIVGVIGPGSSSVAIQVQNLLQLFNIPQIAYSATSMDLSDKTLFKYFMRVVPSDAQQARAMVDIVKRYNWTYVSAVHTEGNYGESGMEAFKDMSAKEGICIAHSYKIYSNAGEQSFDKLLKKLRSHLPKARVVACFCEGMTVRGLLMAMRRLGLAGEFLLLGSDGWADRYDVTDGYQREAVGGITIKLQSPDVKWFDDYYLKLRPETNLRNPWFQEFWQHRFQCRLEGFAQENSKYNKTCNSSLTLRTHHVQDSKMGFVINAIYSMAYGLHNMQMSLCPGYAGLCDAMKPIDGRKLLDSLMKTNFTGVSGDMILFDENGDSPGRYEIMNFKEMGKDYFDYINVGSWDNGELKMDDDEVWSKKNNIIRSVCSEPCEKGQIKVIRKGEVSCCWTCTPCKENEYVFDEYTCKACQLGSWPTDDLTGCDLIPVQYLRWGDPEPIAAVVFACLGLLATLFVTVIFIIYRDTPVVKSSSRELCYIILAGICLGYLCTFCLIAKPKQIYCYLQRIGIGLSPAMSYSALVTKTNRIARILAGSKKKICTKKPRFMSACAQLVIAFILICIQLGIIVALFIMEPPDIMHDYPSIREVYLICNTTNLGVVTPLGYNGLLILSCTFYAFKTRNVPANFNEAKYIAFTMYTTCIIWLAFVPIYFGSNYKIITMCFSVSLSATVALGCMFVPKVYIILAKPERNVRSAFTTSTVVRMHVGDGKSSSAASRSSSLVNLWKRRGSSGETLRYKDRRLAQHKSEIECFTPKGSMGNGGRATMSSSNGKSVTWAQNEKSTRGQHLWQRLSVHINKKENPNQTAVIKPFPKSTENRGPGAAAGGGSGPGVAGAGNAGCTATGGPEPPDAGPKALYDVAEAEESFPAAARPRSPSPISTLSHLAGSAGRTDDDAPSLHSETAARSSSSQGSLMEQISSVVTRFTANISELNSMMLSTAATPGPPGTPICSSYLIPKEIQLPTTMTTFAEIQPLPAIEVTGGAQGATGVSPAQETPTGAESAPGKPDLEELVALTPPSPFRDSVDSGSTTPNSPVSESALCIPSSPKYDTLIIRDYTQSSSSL
Method in brief: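 Calcium mobilization in HEK293 cells expressing rat mGlu5, used to obtain functional EC50. pEC50 is the mean of three independent determinations, with coefficient of variation <0.05.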

[2] = molecular target: Metabotropic glutamate receptor 5 (Rattus norvegicus) (UniProt P31424); experiment: Displacement of [3H]methoxyPEPy from rat mGluR5 expressed in human HEK293 cells at 10 uM after 1 hr by scintillation counter; type: cell-based
Chain of Metabotropic glutamate receptor 5 (Rattus norvegicus) (P31424 21-1203 limits assumed): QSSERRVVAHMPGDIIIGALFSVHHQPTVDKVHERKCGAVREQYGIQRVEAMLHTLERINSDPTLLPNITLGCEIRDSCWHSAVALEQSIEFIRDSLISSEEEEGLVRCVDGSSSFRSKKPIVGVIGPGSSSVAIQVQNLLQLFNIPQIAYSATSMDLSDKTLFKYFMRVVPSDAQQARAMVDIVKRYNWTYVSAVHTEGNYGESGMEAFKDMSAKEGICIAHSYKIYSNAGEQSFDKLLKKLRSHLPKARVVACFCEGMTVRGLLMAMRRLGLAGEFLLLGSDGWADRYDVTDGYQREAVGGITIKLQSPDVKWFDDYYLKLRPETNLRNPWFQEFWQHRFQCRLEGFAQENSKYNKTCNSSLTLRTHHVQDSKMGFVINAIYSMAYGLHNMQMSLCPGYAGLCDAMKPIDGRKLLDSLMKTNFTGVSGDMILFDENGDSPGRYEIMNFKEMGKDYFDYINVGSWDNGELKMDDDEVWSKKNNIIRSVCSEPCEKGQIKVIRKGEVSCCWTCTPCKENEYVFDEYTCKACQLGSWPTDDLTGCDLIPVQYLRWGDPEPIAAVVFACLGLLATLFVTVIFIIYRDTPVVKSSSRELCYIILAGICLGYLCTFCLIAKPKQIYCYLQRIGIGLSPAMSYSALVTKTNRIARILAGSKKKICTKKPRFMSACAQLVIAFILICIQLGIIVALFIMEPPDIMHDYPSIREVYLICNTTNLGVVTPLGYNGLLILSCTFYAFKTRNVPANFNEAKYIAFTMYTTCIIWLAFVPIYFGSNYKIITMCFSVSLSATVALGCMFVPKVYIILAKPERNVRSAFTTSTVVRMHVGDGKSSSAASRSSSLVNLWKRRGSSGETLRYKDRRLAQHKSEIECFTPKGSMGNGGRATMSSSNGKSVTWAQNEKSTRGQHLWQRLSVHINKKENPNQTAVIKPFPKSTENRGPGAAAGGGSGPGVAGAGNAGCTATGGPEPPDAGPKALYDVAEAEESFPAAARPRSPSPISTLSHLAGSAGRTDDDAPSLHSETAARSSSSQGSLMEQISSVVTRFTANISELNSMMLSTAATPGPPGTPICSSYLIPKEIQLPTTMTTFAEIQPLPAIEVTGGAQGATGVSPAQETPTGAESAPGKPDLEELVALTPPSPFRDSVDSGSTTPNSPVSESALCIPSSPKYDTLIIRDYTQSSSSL
Method in brief: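 Single-concentration binding to the MPEP site, read as % displacement of [3H]methoxyPEPy at 10 μM test compound. Values are the average of two determinations.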

[3] = molecular target: T1, Metabotropic glutamate receptor 5; experiment: Displacement of [3H]methoxyPEPy from rat mGluR5 expressed in human HEK293 cells after 1 hr by scintillation counter; type: cell-based
[4] = molecular target: Metabotropic glutamate receptor 4 (Homo sapiens, UniProt Q14833); experiment: Positive allosteric modulation of mGluR4
[5] = molecular target: Metabotropic glutamate receptor 7 (Homo sapiens, UniProt Q14831); experiment: Positive allosteric modulation of mGluR7
[6] = Plasma protein binding in human plasma
[7] = tested on: Metabotropic glutamate receptor 5 (Rattus norvegicus), P31424 [T780A]; experiment: Positive allosteric modulation of wild type rat mGlu5 receptor T780A mutant expressed in human HEK293 cells assessed as glutamate concentration response curve at 1 uM; type: cell-based
Chain of Metabotropic glutamate receptor 5 (Rattus norvegicus), P31424 [T780A] (P31424 whole entry T780A): as the sequence (P31424 whole entry) above, with T780A counted along it

Rattus norvegicus [8] = experiment: Volume of distribution at steady state in rat at 10 mg/kg, po; type: ADME, organism-based; set-up: dose 10 mg/kg, route oral; settings: in vivo
Method in brief: (§1)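 Rats were dosed orally at 10 mg/kg in 20% β-CD. Snapshot drug levels were taken in portal vein, plasma and brain at 0.5, 1.0, 3.0 and 6.0 h. AUC, brain/plasma ratio, Cmax, Tmax and Vss were derived from these levels.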

[9] = tested on: Metabotropic glutamate receptor 5 (Rattus norvegicus), P31424 [P654F]; experiment: Positive allosteric modulation of wild type rat mGlu5 receptor P654F mutant expressed in human HEK293 cells assessed as glutamate concentration response curve at 1 uM; type: cell-based
Chain of Metabotropic glutamate receptor 5 (Rattus norvegicus), P31424 [P654F] (P31424 whole entry P654F): as the sequence (P31424 whole entry) above, with P654F counted along it

Brain [10] = experiment: Fraction unbound in rat brain; type: ADME, tissue-based
[11] = Drug uptake in rat brain after 90 mins; type: ADME, tissue-based; settings: read-out: Drug uptake
[12] = molecular target: Metabotropic glutamate receptor 3 (Homo sapiens, UniProt Q14832); experiment: Positive allosteric modulation of mGluR3
Brain [13] = experiment: Ratio of AUC in rat brain to AUC in rat plasma at 10 mg/kg, po; type: ADME, organism-based; set-up: dose 10 mg/kg, route oral; method in brief: as §1
[14] = molecular target: T2, Metabotropic glutamate receptor 5 (Homo sapiens, UniProt P41594); experiment: Positive allosteric modulation of human mGlu5 expressed in HEK293 cells relative to glutamate; type: cell-based
Target sequence in this assay (P41594 21-1212 limits assumed): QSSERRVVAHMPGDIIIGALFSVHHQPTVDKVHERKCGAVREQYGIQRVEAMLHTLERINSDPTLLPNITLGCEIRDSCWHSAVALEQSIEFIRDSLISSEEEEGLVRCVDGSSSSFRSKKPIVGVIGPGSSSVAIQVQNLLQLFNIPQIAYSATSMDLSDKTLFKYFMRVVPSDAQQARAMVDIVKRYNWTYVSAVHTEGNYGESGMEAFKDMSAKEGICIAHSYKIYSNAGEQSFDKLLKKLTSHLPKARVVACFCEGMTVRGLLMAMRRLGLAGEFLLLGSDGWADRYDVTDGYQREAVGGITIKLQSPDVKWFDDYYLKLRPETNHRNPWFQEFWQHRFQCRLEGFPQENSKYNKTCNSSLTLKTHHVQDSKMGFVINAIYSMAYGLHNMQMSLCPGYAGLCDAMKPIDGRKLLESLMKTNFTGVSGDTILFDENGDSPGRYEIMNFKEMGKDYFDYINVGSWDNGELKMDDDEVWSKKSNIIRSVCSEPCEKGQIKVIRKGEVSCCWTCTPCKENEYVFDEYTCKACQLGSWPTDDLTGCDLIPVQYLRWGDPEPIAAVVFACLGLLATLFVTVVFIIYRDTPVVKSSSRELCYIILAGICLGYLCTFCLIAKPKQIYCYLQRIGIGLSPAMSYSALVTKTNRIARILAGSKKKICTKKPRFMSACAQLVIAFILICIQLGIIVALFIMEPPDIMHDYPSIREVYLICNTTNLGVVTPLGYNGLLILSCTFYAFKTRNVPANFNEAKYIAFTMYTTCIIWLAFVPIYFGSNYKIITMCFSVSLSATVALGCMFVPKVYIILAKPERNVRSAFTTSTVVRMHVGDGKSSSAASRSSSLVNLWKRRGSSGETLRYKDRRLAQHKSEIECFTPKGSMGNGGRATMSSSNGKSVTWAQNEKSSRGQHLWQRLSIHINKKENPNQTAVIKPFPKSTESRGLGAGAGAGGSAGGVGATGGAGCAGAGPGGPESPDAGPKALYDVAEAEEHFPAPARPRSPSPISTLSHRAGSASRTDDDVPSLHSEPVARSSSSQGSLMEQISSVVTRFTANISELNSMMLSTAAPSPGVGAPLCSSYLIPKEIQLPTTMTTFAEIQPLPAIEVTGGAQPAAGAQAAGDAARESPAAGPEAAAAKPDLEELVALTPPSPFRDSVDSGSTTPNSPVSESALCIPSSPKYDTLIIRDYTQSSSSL

Plasma = experiment: AUC in rat plasma at 10 mg/kg, po; type: ADME, organism-based; set-up: dose 10 mg/kg, route oral; settings: in vivo; method in brief: as §1
[15] = AUC in rat brain at 10 mg/kg, po; type: ADME, organism-based; set-up: dose 10 mg/kg, route oral; method in brief: as §1
[16] = Solubility of the compound in fasted state simulated intestinal fluid; type: physicochemical
[17] = Plasma protein binding in rat plasma
[18] = molecular target: Metabotropic glutamate receptor 5 (Rattus norvegicus) (UniProt P31424); experiment: Positive allosteric modulation of rat mGlu5 expressed in human HEK293 cells relative to glutamate; type: cell-based
Brain [19] = experiment: Tmax in rat brain at 10 mg/kg, po; type: ADME, organism-based; set-up: dose 10 mg/kg, route oral; settings: in vivo; method in brief: as §1
[20] = molecular target: Metabotropic glutamate receptor 8 (Homo sapiens, UniProt O00222); experiment: Positive allosteric modulation of mGluR8
[21] = molecular target: Metabotropic glutamate receptor 6 (Homo sapiens, UniProt O15303); experiment: Positive allosteric modulation of mGluR6
[22] = molecular target: T2, Metabotropic glutamate receptor 5; experiment: Positive allosteric modulation of human mGluR5 expressed in HEK293 cells assessed as calcium mobilization; type: functional, cell-based
Target sequence in this assay (P41594 whole entry): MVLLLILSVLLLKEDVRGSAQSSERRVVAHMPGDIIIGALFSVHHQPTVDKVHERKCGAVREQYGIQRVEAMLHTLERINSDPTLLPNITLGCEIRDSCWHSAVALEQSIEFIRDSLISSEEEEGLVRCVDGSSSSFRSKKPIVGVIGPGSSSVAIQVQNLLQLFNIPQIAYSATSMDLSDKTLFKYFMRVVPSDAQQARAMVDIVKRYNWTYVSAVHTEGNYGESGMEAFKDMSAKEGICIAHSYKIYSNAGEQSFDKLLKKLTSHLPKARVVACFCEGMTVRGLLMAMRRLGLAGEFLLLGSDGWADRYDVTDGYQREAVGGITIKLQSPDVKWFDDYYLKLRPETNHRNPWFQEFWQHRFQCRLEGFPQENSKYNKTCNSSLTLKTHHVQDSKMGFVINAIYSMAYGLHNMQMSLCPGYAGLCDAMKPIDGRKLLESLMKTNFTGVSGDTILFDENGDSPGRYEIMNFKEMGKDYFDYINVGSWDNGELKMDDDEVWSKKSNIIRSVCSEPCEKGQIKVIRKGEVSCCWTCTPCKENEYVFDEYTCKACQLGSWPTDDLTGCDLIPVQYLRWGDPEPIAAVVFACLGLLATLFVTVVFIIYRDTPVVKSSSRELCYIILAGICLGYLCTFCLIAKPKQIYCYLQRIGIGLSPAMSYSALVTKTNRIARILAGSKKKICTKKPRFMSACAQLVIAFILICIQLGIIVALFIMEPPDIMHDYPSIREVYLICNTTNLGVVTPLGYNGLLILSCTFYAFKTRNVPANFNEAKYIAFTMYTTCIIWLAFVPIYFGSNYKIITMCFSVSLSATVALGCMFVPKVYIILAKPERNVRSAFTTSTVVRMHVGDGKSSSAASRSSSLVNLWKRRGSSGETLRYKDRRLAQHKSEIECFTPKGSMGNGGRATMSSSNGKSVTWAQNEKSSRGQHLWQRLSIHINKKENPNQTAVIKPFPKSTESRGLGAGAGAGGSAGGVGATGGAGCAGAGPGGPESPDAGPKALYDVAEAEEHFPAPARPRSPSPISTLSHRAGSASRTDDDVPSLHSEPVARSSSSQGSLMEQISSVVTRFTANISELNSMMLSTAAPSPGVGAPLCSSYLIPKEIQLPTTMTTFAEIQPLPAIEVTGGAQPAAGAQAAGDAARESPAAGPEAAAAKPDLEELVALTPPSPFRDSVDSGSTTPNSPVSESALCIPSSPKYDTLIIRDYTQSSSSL

[23] = molecular target: Metabotropic glutamate receptor 2 (Homo sapiens, UniProt Q14416); experiment: Positive allosteric modulation of mGluR2
[24] = molecular target: Metabotropic glutamate receptor 5 (Rattus norvegicus) (UniProt P31424); experiment: Positive allosteric modulation of wild type rat mGlu5 expressed in human HEK293 cells assessed as glutamate concentration response curve at 1 uM; type: cell-based
Rattus norvegicus [25] = experiment: Antipsychotic activity in rat assessed as reversal of amphetamine-induced hyperlocomotion at 100 mg/kg, po; type: functional, organism-based; set-up: dose 100 mg/kg
Method in brief: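 Rats given amphetamine to induce hyperlocomotion received the test agent orally at 100 mg/kg in 20% β-CD vehicle. Reversal of locomotor activity was measured.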

[26] = tested on: Metabotropic glutamate receptor 5 (Rattus norvegicus), P31424 [A809V]; experiment: Positive allosteric modulation of wild type rat mGlu5 receptor A809V mutant expressed in human HEK293 cells assessed as glutamate concentration response curve at 1 uM; type: cell-based
Chain of Metabotropic glutamate receptor 5 (Rattus norvegicus), P31424 [A809V] (P31424 whole entry A809V): as the sequence (P31424 whole entry) above, with A809V counted along it

[27] = Cmax in rat brain at 10 mg/kg, po; type: ADME, organism-based; set-up: dose 10 mg/kg, route oral; method in brief: as §1
[28] = Terminal half life in rat at 1 mg/kg, iv and 10 mg/kg, po; type: ADME, organism-based; settings: in vivo, read-out: beta t1/2 (converted)
Method in brief: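 Non-crossover rat PK study with 1 mg/kg IV dosing and 10 mg/kg PO dosing in 20% β-CD. Plasma clearance and terminal half-life were determined.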

[29] = molecular target: Metabotropic glutamate receptor 1 (Homo sapiens, UniProt Q13255); experiment: Positive allosteric modulation of mGluR1

With `CCCCOc1ccc(C(=O)NC2CCCCC2)cn1` as the molecule, how does the EC50 ([1]; read-out: EC50) read?
Its EC50 is 2.49 µM.

What about the Activity [2] of the same molecule?
Its Activity is 27%.

With `O=C(NC1CCCCC1)c1ccc(OCC2CC2)nc1` as the molecule, how does the EC50 ([1]; hek293) read?
Its EC50 is “Not Active”.

With `C[C@@H](NC(=O)c1ccc(OCc2cccc(F)c2)nc1)C1CCCCC1` as the molecule, how does the EC50 ([1]; read-out: EC50) read?
Its EC50 is 0.015 µM.

Which EC50 ([1]; read-out: EC50) does the source give for `CCCCOc1ccc(C(=O)NC2CCC2)cc1` here?
Its EC50 is 5.17 µM.

What about the Activity [2] of the same molecule?
The Activity was 6.5%.

Which EC50 ([1]; hek293) does the source give for `CCCOc1ccc(C(=O)NC2CCCCC2)cn1` here?
The EC50 was “Not Active”.

What does the source list for `CCCCOc1ccc(C(=O)Nc2ccc(F)cc2F)cn1`?
EC50 ([1]; read-out: EC50): 0.725 µM; Activity [2]: 5%

Which EC50 ([1]; hek293) does the source give for `CCCC(C)Oc1ccc(C(=O)NC2CCCCC2)cn1` (stereo unspecified) here?
Its EC50 is “Not Active”.

Which results are given for `CCCCOc1ccc(C(=O)NC2CCCCC2)cc1`?
EC50 ([1]; read-out: EC50): 0.607 µM; Activity [2]: 12%

For `CC(C)CCOc1ccc(C(=O)NC2CCCCC2)cn1`, which EC50 ([1]; read-out: EC50) is on record?
The EC50 was 1.14 µM.

For `C[C@@H](NC(=O)c1ccc(OCc2cccc(F)c2)nc1)C(C)(C)C`, which Ki [3] is on record?
The Ki was 0.153 µM.

And the EC50 [4]?
Its EC50 is over 10 µM.

And the EC50 [5]?
The EC50 was over 10 µM.

And the PPB [6]?
Its PPB is at least 0.99.

And the Activity [7]?
The Activity was “inactive”.

And the Vdss (Rattus norvegicus [8])?
Its Vdss is 2.3 L/kg.

And the Activity [9]?
Its Activity is “inactive”.

And the Fu (Brain [10])?
The Fu was 1%.

And the concentration at 1.5 h [11]?
The concentration at 1.5 h was 7.4 µM.

And the EC50 [12]?
Its EC50 is over 10 µM.

What about the “Ratio AUC” value (Brain [13]) of the same molecule?
Its value is 0.05.

What about the Emax [14] of the same molecule?
Its Emax is 86%.

And the fold change (FC) [14]?
Its fold change (FC) is 10.

What about the AUC (Plasma) of the same molecule?
The AUC was 23 µM·h.

What about the AUC [15] of the same molecule?
The AUC was 1.2 µM·h.

What about the solubility [16] of the same molecule?
Its solubility is under 20 µg/mL.

And the PPB [17]?
The PPB was at least 0.99.

And the Emax [18]?
Its Emax is 83%.

And the fold change (FC) [18]?
The fold change (FC) was 8.2.

And the Tmax (Brain [19])?
Its Tmax is 0.5 h.

And the EC50 [20]?
The EC50 was over 10 µM.

What about the EC50 [21] of the same molecule?
Its EC50 is over 10 µM.

And the EC50 [22]?
Its EC50 is 0.07 µM.

What about the EC50 [23] of the same molecule?
Its EC50 is over 10 µM.

What about the fold change (FC) [24] of the same molecule?
The fold change (FC) was 5.

And the Activity (Rattus norvegicus [25])?
Its Activity is “Active”.

What about the Activity [26] of the same molecule?
The Activity was “inactive”.

And the Cmax [27]?
The Cmax was 0.435 µM.

What about the half-life [28] of the same molecule?
Its half-life is 5 h.

What about the EC50 [29] of the same molecule?
The EC50 was over 10 µM.

For `CCC(C)COc1ccc(C(=O)NC2CCCCC2)cn1` (racemic), which EC50 ([1]; read-out: EC50) is on record?
The EC50 was 1.08 µM.

Which results are given for `O=C(NC1CCCCC1)c1ccc(OCc2ccccc2)nc1`?
EC50 ([1]; read-out: EC50): 0.034 µM; Activity [2]: 21%

For `O=C(NC1CCC1)c1ccc(OCc2cccc(F)c2)nc1`, which EC50 ([1]; read-out: EC50) is on record?
The EC50 was 0.3 µM.

Which EC50 ([1]; read-out: EC50) does the source give for `CC(C)(C)NC(=O)c1ccc(OCc2cccc(F)c2)nc1` here?
Its EC50 is 0.136 µM.

Which EC50 ([1]; hek293) does the source give for `O=C(NC1COC1)c1ccc(OCc2cccc(F)c2)nc1` here?
The EC50 was “Not Active”.

With `O=C(NC1CCOCC1)c1ccc(OCc2cccc(F)c2)nc1` as the molecule, how does the EC50 ([1]; read-out: pEC50 (converted)) read?
Its EC50 is 1.62 µM.

With `O=C(NC1CCOCC1)c1ccc(OCc2ccccc2)nc1` as the molecule, how does the EC50 ([1]; read-out: EC50) read?
The EC50 was 3.81 µM.

Which EC50 ([1]; read-out: EC50) does the source give for `O=C(NC1CCCCC1)c1ccc(OCc2cccc(F)c2)nc1` here?
Its EC50 is 0.029 µM.

Which EC50 ([1]; hek293) does the source give for `CCCCOc1ccc(C(=O)N(C)c2ccc(F)cc2F)cc1` here?
Its EC50 is “Not Active”.

Which results are given for `C[C@@H](NC(=O)c1ccc(OCc2cccc(F)c2)cc1)C(C)(C)C`?
Emax [14]: 70%; EC50 [22]: 0.18 µM

Which EC50 ([1]; read-out: EC50) does the source give for `CCCCOc1ccc(C(=O)Nc2ncc(F)cc2F)cc1` here?
The EC50 was over 10 µM.

And the Activity [2]?
Its Activity is 0%.

Which EC50 ([1]; read-out: EC50) does the source give for `O=C(NC1CCCCC1)c1ccc(OCc2ccc(F)cc2)nc1` here?
The EC50 was 0.251 µM.

What does the source list for `O=C(NC1CCC1)c1ccc(C#Cc2cccc(F)c2)nc1`?
Ki [3]: 0.195 µM; EC50 ([1]; read-out: EC50): 0.016 µM

What does the source list for `CCCCOc1ccc(C(=O)Nc2ccc(F)cn2)cn1`?
EC50 ([1]; read-out: EC50): 1.9 µM; Activity [2]: 9.5%

For `C[C@H](NC(=O)c1ccc(OCc2cccc(F)c2)nc1)C1CCCCC1`, which EC50 ([1]; read-out: EC50) is on record?
The EC50 was 0.167 µM.

Which EC50 ([1]; read-out: EC50) does the source give for `O=C(NC1CCCCC1)c1ccc(OCC2CCCC2)nc1` here?
Its EC50 is 0.446 µM.

And the Activity [2]?
The Activity was 0%.

Which EC50 ([1]; read-out: EC50) does the source give for `O=C(NC1CCC1)c1ccc(OCc2ccccc2)nc1` here?
Its EC50 is 0.297 µM.

For `CCCCOc1ccc(C(=O)Nc2ccc(F)cc2F)cc1`, which Ki [3] is on record?
The Ki was over 100 µM.

What about the EC50 ([1]; hek293, read-out: EC50) of the same molecule?
The EC50 was 0.033 µM.

With `O=C(N[C@@H](C1CC1)C(F)(F)F)c1ccc(OCc2cccc(F)c2)nc1` as the molecule, how does the EC50 ([1]; read-out: EC50) read?
The EC50 was 0.083 µM.

What about the EC50 ([1]; read-out: pEC50 (converted)) of the same molecule?
Its EC50 is 0.0851 µM.

With `CCCCCOc1ccc(C(=O)NC2CCCCC2)cn1` as the molecule, how does the EC50 ([1]; read-out: EC50) read?
The EC50 was 0.449 µM.
